Test results published in the RNAGym collection of RNA variant scans (doi:10.1126/science.aae0568).
Variants at the floor of the assay were thinned out.

B1: tRNA (parent)
chain: GUUCCGUUGGCGUAAUGGUAACGCGUCUCCCUCCUAAGGAGAAGACUGCGGGUUCGAGUCCCGUACGGAACG

Variants of: B1
Assay: yeast fitness relative to wild type (ratio to wild type); higher = fitter; tRNA-Arg(CCU), competitive growth, 37 C, YPD
In short: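 Genotype frequency changes were the basis for Darwinian fitness relative to wild type. The frequencies came from 100-nucleotide paired-end sequencing of gene amplicons from the start population and each end population of pooled yeast strains with tRNA-Arg(CCU) gene variants at the native locus. Competition ran in YPD at 37°C for 24 hours in six replicates, genotypes needed ≥ 100 starting reads, and estimates < 0.5 were set to 0.5.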

Row | Variant | yeast fitness
1 | A21G G39C | 0.732
2 | A21G C29U C31U | ≤ 0.5
3 | A21G C34G C61U | 0.722
4 | A21G G23A A57U A70U | ≤ 0.5
5 | A21G C29G U47G | ≤ 0.5
6 | A21G G39C C46A | 0.881
7 | A21U C27U A37U C60G | ≤ 0.5
8 | A21G C46U G56A C61G | ≤ 0.5
9 | A21G C31G A69C | 0.755
10 | A21G C46U G52C | 0.794
11 | A21U C55U A65C | ≤ 0.5
12 | A21U C30U G39C A43G C46G U54A C62G | ≤ 0.5
13 | A21U C30G C61U | ≤ 0.5
14 | A21U C49A | ≤ 0.5
15 | A21U C30G G41A A43C C55A | ≤ 0.5
16 | A21U C33U A57U U59C | 0.639
17 | A21U C22U G25A A57C G68U A69C | 0.599
18 | A21G G38A | 0.881
19 | A21U C22A G50C G67A | ≤ 0.5
20 | A21U C30G C34U G52A A65C A69U | ≤ 0.5
21 | A21G G25C | 1.04

Row | Variant | yeast fitness
22 | A21U A37G | 0.664
23 | A21G G23A G52C C61U | ≤ 0.5
24 | A21U A43C | 0.974
25 | A21U A40G G67A | 0.553
26 | A21U C55G G68A A70C | ≤ 0.5
27 | A21U C31U G52A | 0.602
28 | A21G C30U G68C | 0.582
29 | A21G C30G A69C | 0.544
30 | A21G C31U A37G C62G | ≤ 0.5
31 | A21U A42G C60A | ≤ 0.5
32 | A21U C24A A45U C62A A69C | ≤ 0.5
33 | A21G C29A G48C | 0.57
34 | A21G G23A C27G C61U A69C | ≤ 0.5
35 | A21U C27G C31A C46A G56C | ≤ 0.5
36 | A21U C24U C27A A37C A40U C49G | ≤ 0.5
37 | A21U C24A A45U C62U | ≤ 0.5
38 | A21G G56U G58C A69U | ≤ 0.5
39 | A21U C33U U59A | ≤ 0.5
40 | A21G G58A | 1.01
41 | A21U C33U | 0.732
42 | A21U C33G | 0.731

Row | Variant | yeast fitness
43 | A21G G23A G58C | 0.537
44 | A21U A36U A45U A65U A70U | 0.624
45 | A21U A40C A57C A70U | ≤ 0.5
46 | A21G U59A | 0.835
47 | A21U C49A G50C A57C C66G | 0.561
48 | A21G G67U | 0.87
49 | A21U C24U G56C G63A U64C G67C | ≤ 0.5
50 | A21G C30G U54G A65G G68U A70C | ≤ 0.5
51 | A21G C29U A57G | 0.602
52 | A21G C29U G41C A69U | 0.63
53 | A21G G52C | 0.639
54 | A21G G48C C61G C62A C66U | ≤ 0.5
55 | A21G G39A A70G | 0.872
56 | A21G G25C C27G A42C A43G | ≤ 0.5
57 | A21U C55U | 0.607
58 | A21G U28C | 0.991
59 | A21G U28A | 0.81
60 | A21U C29U A69G | ≤ 0.5
61 | A21G G41C A69U | 0.682
62 | A21U C55G G56C | ≤ 0.5
63 | A21G U26G G51C | ≤ 0.5

Row | Variant | yeast fitness
64 | A21U C22U G25A C49A | ≤ 0.5
65 | A21U C30G | 0.54
66 | A21U C27G C33G C60G | 0.52
67 | A21U C34U U35A G39A | 0.594
68 | A21G G23A C31U A45C C60A C66U | ≤ 0.5
69 | A21G C30G G51C | ≤ 0.5
70 | A21U A36G A43U U64A | ≤ 0.5
71 | A21G U54G | 0.575
72 | A21G U54C | 0.937
73 | A21G U54A | 0.575
74 | A21U C22U G48A A57U | ≤ 0.5
75 | A21U C22G | 1.01
76 | A21U C22U | 0.546
77 | A21U C27G C30A G67A | ≤ 0.5
78 | A21G C30A C33G U47C U59A C66U | ≤ 0.5
79 | A21G G23A C27G A37U G44A C49U G67C A69U | ≤ 0.5
80 | A21G C31U G52C G68A | ≤ 0.5
81 | A21G C29G | 0.625
82 | A21U C49G A69C | ≤ 0.5
83 | A21U A40C G58C A65C C66G | 0.523
